Eleven compounds from ChEMBL document CHEMBL4706523, “Targeting topoisomerase II with trypthantrin derivatives: Discovery of 7-((2-(dimethylamino)ethyl)amino)indolo[2,1-b]quinazoline-6,12-dione as an antiproliferative agent and to treat cancer” (Eur J Med Chem, 2020) can be followed below.

≈ marks a conversion by molar mass, not a printed value. Calls of active or inactive are those of the source. The rule behind the calls is not given here.

Series [1] addresses T1, DNA topoisomerase 2-alpha (Homo sapiens, UniProt P11388). Put plainly: Inhibition of human DNA topoisomerase 2alpha assessed as suppression of decatenation using catenated kinetoplast DNA as substrate up to 250 uM measured after 30 mins by SYBR safe DNA staining based staining-based agarose gel electrophoresis method. To be noted: dose microM <=250, time 30.0 min. A digest of the protocol: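 Human topoII α decatenation kit reaction, with compound or DMSO vehicle at 5% DMSO final. Incubated 30 min at 37°C, products resolved on 1% agarose with SYBR safe stain. IC50 from four-parameter nonlinear regression, mean ± SD of two independent assays. Tested up to 250 μM.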

Series [2] concerns the target T1, DNA topoisomerase 2-alpha. Put plainly: Inhibition of human DNA topoisomerase 2alpha assessed as suppression of decatenation using catenated kinetoplast DNA as substrate measured after 30 mins by SYBR safe DNA staining based staining-based agarose gel electrophoresis method. A digest of the protocol: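 Human topoII α decatenation kit reaction, with compound or DMSO vehicle at 5% DMSO final. Incubated 30 min at 37°C, products resolved on 1% agarose with SYBR safe stain. IC50 from four-parameter nonlinear regression, mean ± SD of two independent assays.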

The subject of series [3] is CCRF-CEM. Put plainly: Antiproliferative activity against human CCRF-CEM cells assessed as reduction in cell viability after 72 hrs by eosin exclusion dye based light microscopic method. It is filed as functional. To be noted: for IC50: 72 h; for GI50: time 72 hrs. A digest of the protocol: (§1)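 Suspension leukaemia lines grown in RPMI with 4.5 g/L glucose, 2 mM glutamine, penicillin/streptomycin and 10% heat-inactivated FBS (HL-60 in 20% FBS). Seeded at 0.25x10⁶ cells/mL (Jurkat, CCRF-CEM, CEM/C2) or 0.125x10⁶ cells/mL (HL-60). Treated 72h at 0–64 μM, 37°C, 5% CO₂. Viable cells counted by eosin exclusion in a Bürker chamber, normalised to untreated cells. IC50 from non-linear regression, at least triplicate.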

A short description of series [4]: Solubility of compound in water. It is filed as physicochemical. A digest of the protocol: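 Samples were stirred for 24 h at 25°C, centrifuged, and supernatants filtered through 0.45 μm PTFE and diluted. Concentration was taken from UV absorbance against a four-point calibration line in PBS with 2% DMSO, and reported as μg/mL.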
The target of series [5] is T1, DNA topoisomerase 2-alpha. Put plainly: Potency index, ratio of etoposide IC50 to test compound IC50 for inhibition of human DNA topoisomerase 2alpha.
The subject of a further series is Jurkat. Put plainly: Antiproliferative activity against human Jurkat cells assessed as reduction in cell viability after 72 hrs by eosin exclusion dye based light microscopic method. In kind it is functional. A digest of the protocol:
as §1

The next series relates to CEM/C2. Put plainly: Antiproliferative activity against human CEM/C2 cells assessed as reduction in cell viability after 72 hrs by eosin exclusion dye based light microscopic method. It is filed as functional. A digest of the protocol:
as §1

In another series the test system is HL-60. Put plainly: Antiproliferative activity against human HL-60 cells assessed as reduction in cell viability after 72 hrs by eosin exclusion dye based light microscopic method. In kind it is functional. A digest of the protocol: as §1
The species named for series [6] is Homo sapiens. Put plainly: Selectivity ratio of IC50 for antiproliferative activity against human CCRF-CEM cells to IC50 for antiproliferative activity against human Jurkat cells. In kind it is cell-based.
For series [7], the species on record is Homo sapiens. Put plainly: Selectivity ratio of IC50 for antiproliferative activity against human CCRF-CEM cells to IC50 for antiproliferative activity against human MCF7 cells. It is filed as cell-based.
Series [8] is filed under the species Homo sapiens. Put plainly: Selectivity ratio of IC50 for antiproliferative activity against human CEM/C2 cells to IC50 for antiproliferative activity against human Jurkat cells. In kind it is cell-based.
For series [9], the species on record is Homo sapiens. Put plainly: Selectivity ratio of IC50 for antiproliferative activity against human CEM/C2 cells to IC50 for antiproliferative activity against human MCF7 cells. In kind it is cell-based.
Series [10] is filed under the species Homo sapiens. Put plainly: Selectivity ratio of IC50 for antiproliferative activity against human HL-60 cells to IC50 for antiproliferative activity against human Jurkat cells. In kind it is cell-based.
Series [11] is filed under the species Homo sapiens. Put plainly: Selectivity ratio of IC50 for antiproliferative activity against human HL-60 cells to IC50 for antiproliferative activity against human MCF7 cells. It is filed as cell-based.
Series [12] is filed under the species Homo sapiens. Put plainly: Selectivity ratio of IC50 for antiproliferative activity against human HT-29 cells to IC50 for antiproliferative activity against human Jurkat cells. It is filed as cell-based.
The species named for series [13] is Homo sapiens. Put plainly: Selectivity ratio of IC50 for antiproliferative activity against human HT-29 cells to IC50 for antiproliferative activity against human MCF7 cells. It is filed as cell-based.
For series [14], the species on record is Homo sapiens. Put plainly: Selectivity ratio of IC50 for antiproliferative activity against human DLD-1 cells to IC50 for antiproliferative activity against human Jurkat cells. In kind it is cell-based.
Series [15] is filed under the species Homo sapiens. Put plainly: Selectivity ratio of IC50 for antiproliferative activity against human DLD-1 cells to IC50 for antiproliferative activity against human MCF7 cells. It is filed as cell-based.
Series [16] deals with CCRF-CEM. Put plainly: Potency index, ratio of tryp-tanthrin IC50 to test compound IC50 for antiproliferative activity against human CCRF-CEM cells. It is filed as functional.
The test system of series [17] is CCRF-CEM. Put plainly: Induction of cell cycle arrest in human CCRF-CEM cells assessed as increase in accumulation at G2/M phase for 24 hrs by flow cytometric analysis. It is filed as functional, cell-based. To be noted: dose 8.0 µM. A digest of the protocol:
(§2)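 CCRF-CEM seeded at 0.25x10⁶ cells/mL and treated 24h. Cells were fixed/permeabilised in 70% ethanol for at least 1h, then stained with PI 10 μg/mL plus RNase A 100 μg/mL for 20 min at room temperature in the dark. DNA content was read by flow cytometry, with at least 10000 events, to give subG0, G0-G1, S and G2-M fractions.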
In general terms: In flow cytometry, cells or beads pass a laser one at a time.

For series [18], the system named is CCRF-CEM. Put plainly: Induction of cell cycle arrest in human CCRF-CEM cells assessed as decrease in accumulation at G0-G1 phase for 24 hrs by flow cytometric analysis. In kind it is functional, cell-based. To be noted: dose 8.0 µM. In a few lines: as §2
Series [19] concerns CCRF-CEM. Put plainly: Induction of cell cycle arrest in human CCRF-CEM cells assessed as accumulation at G2/M phase at 8 uM for 24 hrs by flow cytometric analysis (reference value: 27%). In kind it is functional. In a few lines: as §2
The subject of series [20] is CCRF-CEM. Put plainly: Induction of cell death in human CCRF-CEM cells assessed as increase in fragmented DNA at 4 to 8 uM after 24 hrs followed by compound wash out further incubated for 24 hrs by flow cytometric analysis. It is filed as functional, cell-based. To be noted: dose 4-8 µM. In a few lines:
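Recovery design: CCRF-CEM were treated 24h, then medium was removed by centrifugation, cells were PBS-washed and cultured a further 24h in drug-free complete medium. Cells were then fixed in 70% ethanol and stained with PI 10 μg/mL plus RNase A 100 μg/mL. Flow cytometry scored subG0 cells, those with fragmented DNA, from at least 10000 events.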

The subject of series [21] is CCRF-CEM. Put plainly: Induction of G2/M cell cycle arrest in human CCRF-CEM cells assessed as increase in cyclin B1 expression at 8 uM by flow cytometric analysis. It is filed as functional, cell-based. To be noted: time 6-24 hrs, TDE = time-dependent effect. A digest of the protocol:
(§3)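 CCRF-CEM exposed to 8 μM for 6, 9, 16 and 24 h. 1×10⁶ cells were fixed in 2% paraformaldehyde, permeabilised in 90% methanol, and stained 30 min with anti-cyclin A or anti-cyclin B1 (1:50), then with secondary (1:200), then PI/RNase A. Flow cytometric MFI was taken in PI-gated G2-M cells and normalised to untreated G2-M cells.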

The subject of series [22] is CCRF-CEM. Put plainly: Induction of G2/M cell cycle arrest in human CCRF-CEM cells assessed as increase in cyclin A expression at 8 uM after 6 to 24 hrs by flow cytometric analysis. In kind it is functional, cell-based. To be noted: time 6-24 hrs. A digest of the protocol: as §3
Series [23] relates to CCRF-CEM. Put plainly: Inhibition of DNA topoisomerase 2 in human CCRF-CEM cells assessed as increase in gamma-H2Ax expression at 8 uM after 1 to 16 hrs by flow cytometric analysis. In kind it is cell-based. To be noted: time 1-16 hrs. In a few lines:
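CCRF-CEM exposed to 8 μM for 1, 2, 3, 5 and 16 h. Cells were fixed in 2% paraformaldehyde, permeabilised in 90% methanol, and stained with anti-γ-H2AX (1:40) then secondary (1:200), with PI/RNase A counterstain. γ-H2AX immunofluorescence was read by flow cytometry per cell-cycle phase and expressed as delta γ-H2AX.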

The subject of another series is HT-29. Put plainly: Antiproliferative activity against human HT29 cells assessed as reduction in cell viability after 72 hrs by 4-methylumbelliferyl heptanoate (MUH) fluorescence assay.
For another series, the system named is MCF7. Put plainly: Antiproliferative activity against human MCF7 cells assessed as reduction in cell viability after 72 hrs by 4-methylumbelliferyl heptanoate (MUH) fluorescence assay.
The test system of a further series is DLD-1. Put plainly: Antiproliferative activity against human DLD-1 cells assessed as reduction in cell viability after 72 hrs by 4-methylumbelliferyl heptanoate (MUH) fluorescence assay.
The subject of series [24] is CCRF-CEM. Put plainly: Antiproliferative activity against human CCRF-CEM cells assessed as reduction in cell viability at 4 uM after 24 hrs by eosin exclusion dye based light microscopic method.
Series [25] has as its target T1, DNA topoisomerase 2-alpha. Put plainly: Poison activity at human DNA topoisomerase 2 alpha assessed as stabilization of cleavage complex using PBR322 as substrate incubated for 15 mins by ethidium bromide staining based agarose gel electrophoresis method.

T1 sequence (P11388 whole entry): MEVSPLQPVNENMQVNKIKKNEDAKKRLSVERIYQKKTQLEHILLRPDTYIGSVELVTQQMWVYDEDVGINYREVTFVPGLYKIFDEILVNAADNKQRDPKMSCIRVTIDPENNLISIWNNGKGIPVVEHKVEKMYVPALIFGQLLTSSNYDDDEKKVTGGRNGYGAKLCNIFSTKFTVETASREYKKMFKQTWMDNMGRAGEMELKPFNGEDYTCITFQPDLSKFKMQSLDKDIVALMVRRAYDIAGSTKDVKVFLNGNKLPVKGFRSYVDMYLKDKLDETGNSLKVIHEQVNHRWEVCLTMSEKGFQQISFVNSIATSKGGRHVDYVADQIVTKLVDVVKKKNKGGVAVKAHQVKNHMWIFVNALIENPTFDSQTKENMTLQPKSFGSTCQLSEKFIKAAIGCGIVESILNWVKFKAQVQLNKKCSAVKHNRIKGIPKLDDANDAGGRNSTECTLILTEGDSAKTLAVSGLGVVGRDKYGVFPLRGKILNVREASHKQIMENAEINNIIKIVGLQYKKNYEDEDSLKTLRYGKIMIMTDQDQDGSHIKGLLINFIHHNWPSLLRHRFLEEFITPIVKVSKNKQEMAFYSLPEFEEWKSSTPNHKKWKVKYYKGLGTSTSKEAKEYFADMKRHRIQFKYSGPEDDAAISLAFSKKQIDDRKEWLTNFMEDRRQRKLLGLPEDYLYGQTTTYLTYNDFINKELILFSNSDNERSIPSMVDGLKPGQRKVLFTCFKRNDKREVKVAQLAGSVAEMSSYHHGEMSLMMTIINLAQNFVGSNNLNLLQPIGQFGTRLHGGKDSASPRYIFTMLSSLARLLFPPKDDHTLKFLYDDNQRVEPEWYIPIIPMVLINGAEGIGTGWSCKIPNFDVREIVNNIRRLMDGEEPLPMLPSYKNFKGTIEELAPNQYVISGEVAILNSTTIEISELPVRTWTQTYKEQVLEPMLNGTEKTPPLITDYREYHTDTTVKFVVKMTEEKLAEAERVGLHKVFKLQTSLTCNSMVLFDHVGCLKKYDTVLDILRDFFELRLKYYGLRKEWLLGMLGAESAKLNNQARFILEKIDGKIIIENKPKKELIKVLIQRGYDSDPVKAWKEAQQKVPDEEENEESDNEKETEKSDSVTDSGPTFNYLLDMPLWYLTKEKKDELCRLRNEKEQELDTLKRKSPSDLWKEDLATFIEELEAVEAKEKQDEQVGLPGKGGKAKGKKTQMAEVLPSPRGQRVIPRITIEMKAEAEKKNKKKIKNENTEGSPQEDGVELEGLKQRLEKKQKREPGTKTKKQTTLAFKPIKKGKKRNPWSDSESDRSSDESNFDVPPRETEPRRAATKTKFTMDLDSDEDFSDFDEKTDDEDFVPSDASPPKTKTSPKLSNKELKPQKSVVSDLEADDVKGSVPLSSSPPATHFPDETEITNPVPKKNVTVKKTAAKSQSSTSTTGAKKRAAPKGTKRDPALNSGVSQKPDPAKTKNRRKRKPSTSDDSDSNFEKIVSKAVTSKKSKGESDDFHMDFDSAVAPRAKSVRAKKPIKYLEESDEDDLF

On to `CCN(CC)c1ccc2c(c1)-n1c(nc3ccccc3c1=O)C2=O`, for which, in [1], the inhibition result is “inactive”.

Turning to `O=C1c2ccc(N3CCOCC3)cc2-n2c1nc1ccccc1c2=O`, in series [1], the inhibition result was “inactive”.

Consider `O=C1c2c(N3CCOCC3)cccc2-n2c1nc1ccccc1c2=O`, for which the inhibition entry in [1] was “inactive”.

As for `O=C1c2c(NCCO)cccc2-n2c1nc1ccccc1c2=O`, in [1], the inhibition entry was “inactive”.

By IC50 is commonly meant the concentration that inhibits the measured activity by half. Consider `CN1CCN(c2ccc3c(c2)-n2c(nc4ccccc4c2=O)C3=O)CC1`, for which the IC50 in series [2] was 138 µM.

As for `CN1CCN(c2cccc3c2C(=O)c2nc4ccccc4c(=O)n2-3)CC1`, in series [2], the IC50 is 114 µM.

With `CCN(CC)c1cccc2c1C(=O)c1nc3ccccc3c(=O)n1-2`, in series [1], the inhibition entry was “inactive”.

In general, GI50 refers to the concentration at which growth is held to half of that of the control. By solubility is commonly meant how much of the substance goes into solution per volume. For `O=C1c2ccccc2-n2c1nc1ccccc1c2=O` [TRYPTANTHRIN], the inhibition entry in [1] was “inactive”. For the same compound, in the series with CCRF-CEM [3], the IC50 stood at 44.4 µM and the GI50 worked out at 14.5 µM. The compound also showed a solubility in [4] (buffer) of 91.02 µM (≈ 22.6 µg/mL).

Take `CN(C)CCNc1cccc2c1C(=O)c1nc3ccccc3c(=O)n1-2`: the IC50 in series [2] was found to be 26.6 µM; in the series on Jurkat, 18.2 µM; in the series on CCRF-CEM [3], 8.26 µM; in the series on CEM/C2 (CEM/C2, 72 h) it was 9.16 µM; with HL-60 (HL-60, 72 h), 11.5 µM; in the series with HT-29 (HT-29, 72 h) it was 9.4 µM. The IC50 in the series with MCF7 (MCF7, 72 h) is 30.5 µM; in the series on DLD-1 (DLD-1, 72 h), 7.13 µM. The Ratio IC50 turned out to be 2.5 in series [5]; 2 in the series listed under Homo sapiens [6]; 3 in the series listed under Homo sapiens [7]; 2 in the series listed under Homo sapiens [8]; 3 in the series listed under Homo sapiens [9]; 2 in the series listed under Homo sapiens [10]. The Ratio IC50 came out at 3 in the series filed under Homo sapiens [11]; 2 in the series filed under Homo sapiens [12]; 3 in the series listed under Homo sapiens [13]; 2 in the series filed under Homo sapiens [14]; 3 in the series filed under Homo sapiens [15]; 5 with CCRF-CEM [16]. The Activity result in the series on Jurkat, in the series with CCRF-CEM [3], in the series with CEM/C2, with HL-60, in the series with CCRF-CEM [17] and in the series with CCRF-CEM [18] was “Dose-dependent effect” in each case. Further, the Activity is 78% in the series with CCRF-CEM [19]; “Tde” in the series on CCRF-CEM [21]; “Dose-dependent effect” in the series on HT-29; “Dose-dependent effect” with MCF7; “Dose-dependent effect” in the series on DLD-1. Besides, the GI50 with CCRF-CEM [3] is 1.36 µM. Besides, the outcome in the series with CCRF-CEM [20] and in the series with CCRF-CEM [24] was Active. Also, the result (with CCRF-CEM [22]; in [25]) was inactive. Moreover, the inhibition result with CCRF-CEM [23] is “Active”. Further, the solubility in [4] (water, read-out: solubility) was determined as 996 µM (≈ 333 µg/mL).

Turning to `O=C1c2c(N3CCCCC3)cccc2-n2c1nc1ccccc1c2=O`, in series [1], the inhibition entry was “inactive”.

For `O=C1c2ccc(N3CCCCC3)cc2-n2c1nc1ccccc1c2=O`, the inhibition entry in [1] was “inactive”.
